Assay results pooled from the literature.
Compare with care: the assays were run in different laboratories.
CYP2C19: Cytochrome P450 2C19 (CYP2C19, Homo sapiens, UniProt P33261)

SMILES | target or system | test | system | conditions | quantity | result
O=c1[nH]cc(F)c(=O)[nH]1 | A549 | cell growth or viability, CCK-8 |  | 50 µM | viability | 27.3%
NCc1ccc(-c2nn(Cc3ccncc3)c3ccccc23)o1 |  |  | male CD-1 mouse, plasma | intravenous, 5 mg/kg | C0 | 1360 ng/mL
[N-]=[N+]=N[C@]1(CO)O[C@@H](n2ccc(N)nc2=O)[C@@H](F)[C@@H]1O | A549 | cell growth or viability, ATP luminescence |  | 72 h | CC50 | > 50 µM
CN(CCOc1ccc(CC2SC(=O)NC2=O)cc1)c1ccccn1 (stereo not drawn) | A549 | cell growth or viability, resazurin |  | 72 h | CC50 | 100 µM
C[C@H]1Oc2cc(cnc2N)-c2c(nn(C)c2C#N)CN(C)C(=O)c2ccc(F)cc21 |  |  | male Sprague-Dawley rat, plasma | oral, 5 mg/kg, single dose | Tmax | 1.5 h
O=C(CCCCCCC(=O)Nc1ccccc1)NO | CYP2C19 | enzyme activity, inhibitor, fluorescence |  |  | IC50 | 3.26 µM
OB(O)c1csc2ccccc12 | HFF-1 | cell growth or viability, resazurin |  | 50 µM, 24 h | viability | > 75%
C=CCn1c(=O)c2cnc(Nc3ccc(N4CCN(C)CC4)cc3)nc2n1-c1ccc2c(n1)[C@@](O)(CC)CC2 |  |  | dog, plasma | intravenous, 3 mg/kg | clearance | 46 mL/min/kg
CSc1ccccc1C(=O)NCCn1cc(C(=O)NCc2cccc(C)n2)c(=O)c2cc3c(cc21)OCO3 | CYP2C19 | enzyme activity, inhibitor | human, liver microsomes | 20 min, without NADPH, with preincubation | IC50 | > 100 µM
CN(C)C(=O)c1cc2cnc(Nc3ccc(-c4ccc5c(=O)cc(N6CCOCC6)oc5c4)cc3)nc2n1C1CCCC1.Cl |  |  | BALB/c mouse, plasma | intravenous, 2 mg/kg | CL/F | 11.7 mL/min/kg
CSc1ccccc1C(=O)NCCn1cc(C(=O)NCc2cccc(C)n2)c(=O)c2cc3c(cc21)OC(F)(F)O3 | CYP2C19 | enzyme activity, inhibitor | human, liver microsomes | 20 min, without NADPH, with preincubation | IC50 | > 100 µM
CCC(CC)COC(=O)[C@H](C)N[P@](=O)(OC[C@H]1O[C@@](C#N)(c2ccc3c(N)ncnn23)[C@H](O)[C@@H]1O)Oc1ccccc1 | A549 | cell growth or viability, resazurin |  | 72 h | CC50 | 25 µM
